The results in this text go back to the RNAGym collection of RNA variant scans (doi:10.1002/anie.201605470).

B1: Osa-1-4 twister ribozyme (parent)
chain: CCGCCUAACACUGCCAAUGCCGGUCCCAAGCCCGGAUAAAAGUGGAGGGGGCGG

Variants of B1 are the subject of this data set. The data set is described as follows: self-cleavage, relative activity (ratio to wild type); higher = more cleavage; co-transcriptional. The gist of the method: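 For each read, cleavage status was taken from whether upstream sequence was present. The reads came from an Oryza sativa twister ribozyme of 54 nucleotides, whose DNA template was synthesised with 97 % wild-type base and 1 % of each other base at the 48 positions downstream of the cleavage site. The template was transcribed in vitro at 37 °C for 2 h with co-transcriptional self-cleavage, and the RNA was reverse-transcribed using a template-switching oligonucleotide, PCR-amplified and deep-sequenced. Relative activity is the fraction cleaved normalised to wild type.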
Turning to CCGCCUAACACAGCCAAUGCCGGUGCCAAGCCCGGAUAAAAGUGGAGGGGGCGG [C25G U12A], the self-cleavage was 0.06.
As for CCGCCUAACACCGCCAAUGCCGGUGCCAAGCCCGGAUAAAAGUGGAGGGGGCGG [C25G U12C], the figure is 0.05; as for CCGCCUAACACGGCCAAUGCCGGUGCCAAGCCCGGAUAAAAGUGGAGGGGGCGG [C25G U12G], 0.04.
Turning to CCGCCUAACACUGCCAAUGCCGGUGCCAAGCCCGGAUAAAAGUGGAGGGGGCUG [C25G G53U], the self-cleavage came to 0.06.
For the variant CCGCCUAACACUGCCAAUGCCGGUGCCAAGCCCGGAUAAAAGUGGAGGGGGCAG [C25G G53A], the self-cleavage was 0.08.
The same measure for CCGCCUAACACUGCCAAUGCCGGUGCCAAGCCCGGAUAAAAGUGGAGGGGGCCG [C25G G53C]: 0.02.
CCGCCUAACACUGCCAAUGCCGGUUCCAAGCCCGGAUAAAAGUGGAGUGGGCGG [C25U G48U]: the self-cleavage came out at 0.04.
As for CCGCCUAACACUGCCAAUGCCGGUUCCAAGCCCGGAUAAAAGUGGAGCGGGCGG [C25U G48C], the figure is 0.06; as for CCGCCUAACACUGCCAAUGCCGGUUCCAAGCCCGGAUAAAAGUGGAGAGGGCGG [C25U G48A], 0.07; as for CCGCCUAACACUGCCAAUGCCGGUUCCAAGCCCGGAUAAAAGUGUAGGGGGCGG [C25U G45U], 0.05.
As for CCGCCUAACACUGCCAAUGCCGGUUCCAAGCCCGGAUAAAAGUGCAGGGGGCGG [C25U G45C], the self-cleavage was 0.05.
The same measure for CCGCCUAACACUGCCAAUGCCGGUUCCAAGCCCGGAUAAAAGUGAAGGGGGCGG [C25U G45A]: 0.06; for CCGCCUAACACUGCCAAUGCCAGUUCCAAGCCCGGAUAAAAGUGGAGGGGGCGG [C25U G22A]: 0.74; for CCGCCUAACACUGCCAAUGCCCGUUCCAAGCCCGGAUAAAAGUGGAGGGGGCGG [C25U G22C]: 0.07.
In the case of CCGCCUAACACUGCCAAUGCCUGUUCCAAGCCCGGAUAAAAGUGGAGGGGGCGG [C25U G22U], the self-cleavage stood at 0.47.
Consider CCGCCUAACACUGCCAAUGCCGGUGCCAAGCCCGGAUAAAAGUGGAGGGGCCGG [C25G G51C], for which the self-cleavage was 0.03.
The same measure for CCGCCUAACACUGCCAAUGCCGGUGCCAAGCCCGGAUAAAAGUGGAGGGGACGG [C25G G51A]: 0.07; for CCGCCUAACACUGCCAAUGCCGGUGCCAAGCCCGGAUAAAAGUGGAGGGGUCGG [C25G G51U]: 0.04.
As to CCGCCUAACACUGCCAAUACCGGUUCCAAGCCCGGAUAAAAGUGGAGGGGGCGG [C25U G19A], the self-cleavage was 0.14.
Turning to CCGCCUAACACUGCCAAUUCCGGUUCCAAGCCCGGAUAAAAGUGGAGGGGGCGG [C25U G19U], the self-cleavage stood at 0.08.
CCGCCUAACACUGCCAAUCCCGGUUCCAAGCCCGGAUAAAAGUGGAGGGGGCGG [C25U G19C]: the self-cleavage was 0.04.
The same measure for CCGCCUAACACUGCCAAUGCCGGUUCCAAGCCUGGAUAAAAGUGGAGGGGGCGG [C25U C33U]: 0.31; for CCGCCUAACACUGCCAAUGCCGGUUCCAAGCCGGGAUAAAAGUGGAGGGGGCGG [C25U C33G]: 0.06; for CCGCCUAACACUGCCAAUGCCGGUUCCAAGCCAGGAUAAAAGUGGAGGGGGCGG [C25U C33A]: 0.06.
On to CCGCCUAACACUCCCAAUGCCGGUUCCAAGCCCGGAUAAAAGUGGAGGGGGCGG [C25U G13C], for which the self-cleavage is 0.02.
The same measure for CCGCCUAACACUACCAAUGCCGGUUCCAAGCCCGGAUAAAAGUGGAGGGGGCGG [C25U G13A]: 0.07; for CCGCCUAACACUUCCAAUGCCGGUUCCAAGCCCGGAUAAAAGUGGAGGGGGCGG [C25U G13U]: 0.03.
On to CCGCCUAACACUGCCAAUGCCGGUGCCAAGCCCGGAUAAAAGGGGAGGGGGCGG [C25G U43G], for which the self-cleavage stood at 0.04.
As to CCGCCUAACACUGCCAAUGCCGGUGCCAAGCCCGGAUAAAAGAGGAGGGGGCGG [C25G U43A], the self-cleavage turned out to be 0.08.
As for CCGCCUAACACUGCCAAUGCCGGUGCCAAGCCCGGAUAAAAGCGGAGGGGGCGG [C25G U43C], the figure is 0.06; as for CCGCCUAACACUGCCAAAGCCGGUGCCAAGCCCGGAUAAAAGUGGAGGGGGCGG [C25G U18A], 0.08; as for CCGCCUAACACUGCCAACGCCGGUGCCAAGCCCGGAUAAAAGUGGAGGGGGCGG [C25G U18C], 0.13.
As for CCGCCUAACACUGCCAAGGCCGGUGCCAAGCCCGGAUAAAAGUGGAGGGGGCGG [C25G U18G], the figure is 0.18; as for CCGCCUAACACUGCCAAUGCCGGUUCCAAGCCCGGAUAAAAGUGGAGGGGGAGG [C25U C52A], 0.66.
CCGCCUAACACUGCCAAUGCCGGUUCCAAGCCCGGAUAAAAGUGGAGGGGGGGG [C25U C52G]: the self-cleavage came out at 0.8.
As for CCGCCUAACACUGCCAAUGCCGGUUCCAAGCCCGGAUAAAAGUGGAGGGGGUGG [C25U C52U], the figure is 0.9; as for CCGCCUAACACUGCCAAUGCCGGAGCCAAGCCCGGAUAAAAGUGGAGGGGGCGG [C25G U24A], 0.03.
As for CCGCCUAACACUGCCAAUGCCGGCGCCAAGCCCGGAUAAAAGUGGAGGGGGCGG [C25G U24C], the self-cleavage came to 0.03.
As for CCGCCUAACACUGCCAAUGCCGGGGCCAAGCCCGGAUAAAAGUGGAGGGGGCGG [C25G U24G], the figure is 0.02.
The same measure for CCGCCUAACACUGCCAAUGCCGGUUCCAAGCCCGGAUAAAAGUGGAGGGGCCGG [C25U G51C]: 0.06; for CCGCCUAACACUGCCAAUGCCGGUUCCAAGCCCGGAUAAAAGUGGAGGGGUCGG [C25U G51U]: 0.17.
For CCGCCUAACACUGCCAAUGCCGGUUCCAAGCCCGGAUAAAAGUGGAGGGGACGG [C25U G51A], the self-cleavage amounted to 0.51.
On to CCGCCUAACACUGCCAAUGCCGGUUCCAAGCCCGGAUAAAAGUCGAGGGGGCGG [C25U G44C], for which the self-cleavage stood at 0.84.
The same measure for CCGCCUAACACUGCCAAUGCCGGUUCCAAGCCCGGAUAAAAGUUGAGGGGGCGG [C25U G44U]: 0.56.
The same measure for CCGCCUAACACUGCCAAUGCCGGUUCCAAGCCCGGAUAAAAGUAGAGGGGGCGG [C25U G44A]: 0.32.
For the variant CCGCCUAACACUGCCAAUGCCGGUGCCAAGCCCGGAUAAAAGUGGAGGGUGCGG [C25G G50U], the self-cleavage was found to be 0.11.
The same measure for CCGCCUAACACUGCCAAUGCCGGUGCCAAGCCCGGAUAAAAGUGGAGGGCGCGG [C25G G50C]: 0.09.
On to CCGCCUAAUACUGCCAAUGCCGGUUCCAAGCCCGGAUAAAAGUGGAGGGGGCGG [C25U C9U], for which the self-cleavage came out at 0.33.
